As usually defined, the EC50 is the concentration needed to bring the measured effect to its halfway point. Read a low EC50 as greater potency. For orientation: IC50 means the concentration that inhibits the measured activity by half. High values mean a need for much substance, low ones inhibition by little substance.

One data set has as its system MDA-MB-231. Description: Inhibition of MDA-MB-231 cell proliferation (mean of two experiments). Format: functional, cell-based, Homo sapiens. In short, it runs like this:
(§1)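 Cells were seeded at 1500 per well and held 24 h at 37 °C. They were then exposed for 48 h to a range of compound concentrations in RPMI-1640 with 10% FBS at 37 °C and 5% CO2. Staining used 0.5 mg/mL methylene blue for 30 min at room temperature. Dye was dissolved in 3% aqueous HCl and absorbance read at 660 nm. EC50 values are means of at least two experiments.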

The next data set has as its system NCI-H460. Description: Inhibition of NCI-H460 cell proliferation (mean). Format: functional, cell-based. As to conditions: Homo sapiens. A digest of the protocol:
as §1

A further data set deals with HCT-116. Description: Inhibition of HCT116 cell proliferation (mean). Particulars: Homo sapiens. Format: functional, cell-based. A digest of the protocol: as §1
Another data set relates to DLD-1. Description: Inhibition of DLD-1 cell proliferation (mean). Format: functional, cell-based. Particulars: Homo sapiens. A digest of the protocol: as §1
Another data set deals with Malme-3M. Description: Inhibition of MALME-3M cell proliferation (mean). Format: functional, cell-based. As to conditions: Homo sapiens. A digest of the protocol:
as §1

For another data set, the system named is A498. Description: Inhibition of A498 cell proliferation (mean). The class given is functional, cell-based. As to conditions: Homo sapiens. In short, it runs like this:
as §1

The test system of a further data set is PC-3. Description: Inhibition of PC-3 cell proliferation (mean). The class given is functional, cell-based. Particulars: Homo sapiens. A digest of the protocol:
as §1

The test system of another data set is T47D. The data set can be described thus: Inhibition of T-47D cell proliferation (mean of two experiments). The class given is functional, cell-based. As to conditions: Homo sapiens. In short, it runs like this: as §1
The nature of data set [1]: Stability (mean % remaining) in human plasma after incubation at 37 °C for 24h. The class given is ADME, cell-free. As to conditions: read-out: %R. A digest of the protocol:
(§2)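 Compounds were incubated in human plasma with sampling at 0, 2, 4, 8 and 24 h. The percentage of intact compound remaining was measured at each point. Values are means of at least three experiments.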

Data set [2] in a line: Stability (mean % remaining) in human plasma after incubation at 37 °C for 8h. The class given is ADME, cell-free. Particulars: read-out: %R. In short, it runs like this:
as §2

Data set [3] is described as follows: Stability (mean % remaining) in human plasma after incubation at 37 °C for 0h. Format: ADME. As to conditions: read-out: %R. In short, it runs like this: as §2
A short description of data set [4]: Stability (mean % remaining) in human plasma after incubation at 37 °C for 4h. Format: ADME, cell-free. Particulars: read-out: %R. In short, it runs like this:
as §2

Data set [5] in a line: Stability (mean % remaining) in human plasma after incubation at 37 °C for 2h. The class given is ADME, cell-free. Particulars: read-out: %R. In short, it runs like this:
as §2

Another data set addresses Histone deacetylase 1 (Homo sapiens, UniProt Q13547). Description: Inhibition of HDAC1.

Chain of Histone deacetylase 1 (Q13547 whole entry): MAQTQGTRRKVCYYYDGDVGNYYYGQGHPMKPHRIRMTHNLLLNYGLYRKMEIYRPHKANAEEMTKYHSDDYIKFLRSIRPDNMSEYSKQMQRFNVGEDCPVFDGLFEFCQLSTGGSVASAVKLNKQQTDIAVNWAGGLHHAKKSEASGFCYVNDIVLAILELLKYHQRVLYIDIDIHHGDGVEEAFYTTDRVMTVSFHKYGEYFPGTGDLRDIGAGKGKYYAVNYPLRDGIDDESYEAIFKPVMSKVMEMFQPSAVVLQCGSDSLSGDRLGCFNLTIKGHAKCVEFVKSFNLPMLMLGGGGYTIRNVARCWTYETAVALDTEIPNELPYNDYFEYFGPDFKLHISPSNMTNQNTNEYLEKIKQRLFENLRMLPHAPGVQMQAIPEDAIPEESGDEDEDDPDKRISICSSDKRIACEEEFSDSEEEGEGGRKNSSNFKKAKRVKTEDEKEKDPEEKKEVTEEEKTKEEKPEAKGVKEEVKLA

On to `COC(C(=O)SCCCCCCC(=O)Nc1nc(-c2ccccc2)cs1)c1ccccc1` (stereo unspecified), for which the EC50 was more than 20 µM in the data set on MDA-MB-231 (Homo sapiens, MDA-MB-231) and 11 µM in the data set with NCI-H460.
`CC(C(=O)SCCCCCCC(=O)Nc1nc(-c2ccccc2)cs1)c1ccccc1` (stereo unspecified): the half-maximal effective concentration (EC50) was 23 µM in the data set with HCT-116; 86 µM in the data set with DLD-1; 33 µM in the data set on Malme-3M; 26 µM in the data set with A498; 37 µM in the data set on PC-3; more than 20 µM with MDA-MB-231 (Homo sapiens, MDA-MB-231). The results for the EC50 in the data set with MDA-MB-231 (mda-mb-231), in the data set on T47D and with NCI-H460 were 27 µM, more than 100 µM and 3.2 µM, respectively.
Take `C[C@@H](Cc1ccccc1)C(=O)SCCCCCCC(=O)Nc1nc(-c2ccccc2)cs1`: the half-maximal effective concentration (EC50) in the data set with HCT-116 was 0.62 µM; with PC-3, 4.4 µM; in the data set with MDA-MB-231 (Homo sapiens, MDA-MB-231) it was 4 µM; with NCI-H460, 3 µM.
The matching figures for `C[C@H](Cc1ccccc1)C(=O)SCCCCCCC(=O)Nc1nc(-c2ccccc2)cs1`: 0.75 µM, 9.9 µM, 3.1 µM and 3.2 µM.
In the case of `CC(C)C(=O)SCCCCCCC(=O)Nc1nc(-c2ccccc2)cs1`, in data set [1], the remaining at 24 h was found to be 49%. Moreover, the remaining at 8 h in data set [2] came to 63%. Besides, the half-maximal effective concentration (EC50) in the data set on HCT-116 worked out at 1.3 µM; in the data set with DLD-1, 2.3 µM; with Malme-3M, 4.3 µM; in the data set with A498, 6.8 µM; in the data set with PC-3, 9.5 µM; in the data set with MDA-MB-231 (Homo sapiens, MDA-MB-231), 4.4 µM. The EC50 in the data set with T47D stood at 8.3 µM; in the data set on NCI-H460, 2.1 µM. In addition, the remaining at 0 h in [3] came out at 100%. The remaining at 4 h in [4] was 71%. The remaining at 2 h in [5] came to 86%.
For the compound `CC(Cc1ccccc1)C(=O)SCCCCCCC(=O)Nc1nc(-c2ccccc2)cs1` (stereo unspecified), the remaining at 24 h in [1] amounted to 100%. The compound further displayed a half-maximal inhibitory concentration (IC50) against Histone deacetylase 1 of more than 100 µM. Moreover, in data set [2], the remaining at 8 h is 99%. Further, the EC50 is 1.2 µM in the data set with HCT-116; 1.8 µM in the data set with DLD-1; 3 µM in the data set on Malme-3M; 2.6 µM in the data set with A498; 3.2 µM with PC-3; 1.9 µM with MDA-MB-231 (Homo sapiens, MDA-MB-231). Moreover, the EC50 in the data set on T47D came out at 4.3 µM; in the data set with NCI-H460, 1.5 µM. For the same compound, in data set [3], the remaining at 0 h is 100%. Also, the remaining at 4 h in data set [4] is 99%. The remaining at 2 h in data set [5] turned out to be 100%.
Regarding `O=C(CCCCCCS)Nc1nc(-c2ccccc2)cs1`, it took 0.048 µM to reach half-maximal inhibition on Histone deacetylase 1 (IC50). Besides, the 50% effective concentration (EC50) in the data set on MDA-MB-231 (Homo sapiens, MDA-MB-231) is more than 20 µM; in the data set on NCI-H460 it was 7.6 µM.
Take `O=C(CCCCCCSC(=O)C(Cc1ccccc1)Cc1ccccc1)Nc1nc(-c2ccccc2)cs1`: the EC50 with MDA-MB-231 (Homo sapiens, MDA-MB-231) is more than 20 µM; in the data set with NCI-H460, more than 20 µM.
